Measurements reported in ChEMBL document CHEMBL2146434, “Synthesis and biological evaluation of new amino acid and dipeptide derivatives of neocryptolepine as anticancer agents” (J Med Chem, 2012).
Counter-ions that a name gives are not always drawn.

Assays:
[1] = test system: Lewis lung carcinoma cell line; experiment: Antineoplastic activity against mouse LLC cells xenografted in C57BL/6 mouse assessed as tumor growth inhibition at 15 mg/kg/day, ip administered on day 9 to day 13 of tumor implantation measured on day 14; type: functional; details: route intraperitoneal, read-out: TGI
Method in brief: (§1)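 Mice bore Lewis lung carcinoma (LLC) inoculated subcutaneously and received test agents intraperitoneally at 15–50 mg kg⁻¹ day⁻¹ from day 9 or day 10. A single 100 mg/kg cyclophosphamide dose was the cytostatic control. Tumor growth was followed as the group median, and TGI% was calculated from medians versus untreated controls. Significance was tested by nonparametric Kruskal–Wallis multiple comparison, p < 0.05.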

[2] = test system: A549; experiment: Cytotoxicity against human A549 cells after 72 hrs by SRB assay; type: functional, cell-based; details: A549, 72 h
Method in brief: (§2)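 IC50 is the compound concentration giving 50% inhibition of cell proliferation. It was determined on normal mouse BALB/3T3 fibroblasts and on human A549, MCF-7 and LoVo cancer lines, with doxorubicin hydrochloride and DiMIQ as reference compounds.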

[3] = test system: Lewis lung carcinoma cell line; experiment: Antineoplastic activity against mouse LLC cells xenografted in C57BL/6 mouse assessed as tumor growth inhibition at 30 mg/kg/day, ip administered on day 9 to day 12 of tumor implantation measured on day 21; type: functional; details: route intraperitoneal, read-out: TGI; method in brief: as §1
[4] = Octanol-water partition coefficient, log P of the compound in PBS buffer at pH 7.4 by spectrophotometric analysis; type: physicochemical
Method in brief: (§3)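 Octanol–water partitioning, with log P defined as log(C_octanol/C_water). Compound in the aqueous phase was measured spectrophotometrically, and octanol content was obtained by subtracting the supernatant concentration from the total. Values are the mean of two independent experiments, each run in triplicate.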

[5] = test system: MCF7; experiment: Cytotoxicity against human MCF7 cells after 72 hrs by SRB assay; type: functional, cell-based; details: MCF7, 72 h; method in brief: as §2
[6] = test system: Lewis lung carcinoma cell line; experiment: Antineoplastic activity against mouse LLC cells xenografted in C57BL/6 mouse assessed as tumor growth inhibition at 15 mg/kg/day, ip administered on day 9 to day 13 of tumor implantation measured on day 21; type: functional; details: route intraperitoneal, read-out: TGI; method in brief: as §1
[7] = test system: Mus musculus; experiment: Toxicity in C57BL/6 mouse xenografted with mouse LLC cells assessed as body weight loss at 30 mg/kg/day, ip administered on day 9 to day 12 of tumor implantation; type: organism-based; set-up: route intraperitoneal; details: in vivo
Method in brief: (§4)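 Mouse Lewis lung carcinoma (LLC) cells inoculated sc into mice. Daily dosing from day 9: 15 mg kg⁻¹ day⁻¹ through day 13 or 30 mg kg⁻¹ day⁻¹ through day 12; 25 or 50 mg kg⁻¹ day⁻¹ through day 13. Route is given as ip in tables and text but sc in figure legends. Body weight monitored for loss alongside tumor growth. Single 100 mg/kg cyclophosphamide dose as cytostatic control.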

[8] = test system: Lewis lung carcinoma cell line; experiment: Antineoplastic activity against mouse LLC cells xenografted in C57BL/6 mouse assessed as tumor growth inhibition at 30 mg/kg/day, ip administered on day 9 to day 12 of tumor implantation measured on day 16; type: functional; details: route intraperitoneal, read-out: TGI; method in brief: as §1
[9] = test system: Mus musculus; experiment: Toxicity in C57BL/6 mouse xenografted with mouse LLC cells assessed as body weight loss at 15 mg/kg/day, sc administered on day 9 to day 13 of tumor implantation; type: organism-based; set-up: route subcutaneous; details: in vivo
Method in brief: (§5)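 Body weight was tracked in C57BL/6 mice bearing subcutaneously inoculated LLC during therapy given daily from day 9 to day 13. A single 100 mg/kg dose of cyclophosphamide served as the cytostatic control group.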

[10] = Octanol-water partition coefficient, log P of the compound in citric buffer at pH 2.5 by spectrophotometric analysis; type: physicochemical; method in brief: as §3
[11] = test system: Lewis lung carcinoma cell line; experiment: Antineoplastic activity against mouse LLC cells xenografted in C57BL/6 mouse assessed as tumor growth inhibition at 15 mg/kg/day, ip administered on day 9 to day 13 of tumor implantation measured on day 16; type: functional; details: route intraperitoneal, read-out: TGI; method in brief: as §1
[12] = test system: Lewis lung carcinoma cell line; experiment: Antineoplastic activity against mouse LLC cells xenografted in C57BL/6 mouse assessed as tumor growth inhibition at 30 mg/kg/day, ip administered on day 9 to day 12 of tumor implantation measured on day 23; type: functional; details: route intraperitoneal, read-out: TGI; method in brief: as §1
[13] = test system: Mus musculus; experiment: Toxicity in C57BL/6 mouse xenografted with mouse LLC cells assessed as body weight loss at 15 mg/kg/day, ip administered on day 9 to day 13 of tumor implantation; type: organism-based; set-up: route intraperitoneal; details: in vivo; method in brief: as §5
[14] = Ratio of IC50 for compound to ratio of IC50 for DiMIQ for BALB mouse 3T3 cells; type: cell-based; details: read-out: Ratio IC50
[15] = test system: KB; experiment: Cytotoxicity against human KB cells after 72 hrs by SRB assay; type: functional, cell-based
[16] = test system: Lewis lung carcinoma cell line; experiment: Antineoplastic activity against mouse LLC cells xenografted in C57BL/6 mouse assessed as tumor growth inhibition at 15 mg/kg/day, ip administered on day 9 to day 13 of tumor implantation measured on day 23; type: functional; details: route intraperitoneal, read-out: TGI; method in brief: as §1
[17] = test system: Mus musculus; experiment: Toxicity in C57BL/6 mouse xenografted with mouse LLC cells at 15 mg/kg/day, ip administered on day 9 to day 13 of tumor implantation; type: organism-based; set-up: route intraperitoneal; details: in vivo; method in brief: as §4
[18] = test system: Mus musculus; experiment: Toxicity in C57BL/6 mouse xenografted with mouse LLC cells assessed as body weight loss at 50 mg/kg/day, sc administered on day 9 to day 13 of tumor implantation; type: organism-based; set-up: route subcutaneous; details: in vivo; method in brief: as §4
[19] = test system: Lewis lung carcinoma cell line; experiment: Antineoplastic activity against mouse LLC cells xenografted in C57BL/6 mouse assessed as tumor growth inhibition at 15 mg/kg/day, ip administered on day 9 to day 13 of tumor implantation measured on day 18; type: functional; details: route intraperitoneal, read-out: TGI; method in brief: as §1
[20] = test system: Mus musculus; experiment: Toxicity in C57BL/6 mouse xenografted with mouse LLC cells assessed as body weight loss at 30 mg/kg/day, sc administered on day 9 to day 12 of tumor implantation; type: organism-based; set-up: route subcutaneous; details: in vivo; method in brief: as §4
[21] = Dissociation constant, pKa of the compound in PBS buffer at 5 uM at pH 2 to 10 by UV-spectrophotometric analysis; type: physicochemical
Method in brief: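 UV spectrophotometric titration at a final compound concentration of 5 μM. At this concentration the absorbance–concentration relationship stayed linear. pKa was read from spectral changes across pH.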

[22] = Solubility of the compound in water; type: physicochemical; details: buffer
[23] = test system: LoVo; experiment: Cytotoxicity against human LoVo cells after 72 hrs by SRB assay; type: functional, cell-based; method in brief: as §2
[24] = test system: Lewis lung carcinoma cell line; experiment: Antineoplastic activity against mouse LLC cells xenografted in C57BL/6 mouse assessed as tumor growth inhibition at 15 mg/kg/day, ip administered on day 9 to day 13 of tumor implantation measured on day 11; type: functional; details: route intraperitoneal, read-out: TGI; method in brief: as §1
[25] = test system: Mus musculus; experiment: Toxicity in C57BL/6 mouse xenografted with mouse LLC cells at 30 mg/kg/day, ip administered on day 9 to day 12 of tumor implantation; type: organism-based; set-up: route intraperitoneal; details: in vivo; method in brief: as §4
[26] = test system: Lewis lung carcinoma cell line; experiment: Antineoplastic activity against mouse LLC cells xenografted in C57BL/6 mouse assessed as tumor growth inhibition at 30 mg/kg/day, ip administered on day 9 to day 12 of tumor implantation measured on day 11; type: functional; details: route intraperitoneal, read-out: TGI; method in brief: as §1
[27] = test system: Lewis lung carcinoma cell line; experiment: Antineoplastic activity against mouse LLC cells xenografted in C57BL/6 mouse assessed as tumor growth inhibition at 30 mg/kg/day, ip administered on day 9 to day 12 of tumor implantation measured on day 18; type: functional; details: route intraperitoneal, read-out: TGI; method in brief: as §1
[28] = test system: Lewis lung carcinoma cell line; experiment: Antineoplastic activity against mouse LLC cells xenografted in C57BL/6 mouse assessed as tumor growth inhibition at 30 mg/kg/day, ip administered on day 9 to day 12 of tumor implantation measured on day 14; type: functional; details: route intraperitoneal, read-out: TGI; method in brief: as §1
[29] = Toxicity in human erythrocytes assessed as hemolysis at 0.3 mM after 30 mins by spectrophotometric analysis; type: cell-based, Erythrocyte; details: read-out: Activity
Method in brief: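 Human erythrocyte suspension under isotonic conditions (pH 7.4, hematocrit 50%). Compound added across a concentration series and incubated 30 min at 37 °C before hemolysis was scored. Mean ± SD of three individual determinations. Statistics by Mann–Whitney U test, p < 0.05.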

Cc1c2c3cc(NC(=O)[C@@H]4CCCN4)ccc3nc-2n(C)c2ccccc12.Cl.Cl
inhibition in vivo at 15 mg/kg/day [1]: 42.6% | IC50 [2]: 480 nM | inhibition in vivo at 30 mg/kg/day [3]: 37.9% | logD [4]: 1.4 | IC50 [5]: 820 nM | inhibition in vivo at 15 mg/kg/day [6]: 0% | Activity [7]: <= 15% | inhibition in vivo at 30 mg/kg/day [8]: 75.8% | Activity [9]: <= 15% | logP [10]: -1.9 | inhibition in vivo at 15 mg/kg/day [11]: 47.7% | inhibition in vivo at 30 mg/kg/day [12]: 41.1% | Activity [13]: <= 15% | selectivity ratio [14]: 5 | IC50 [15]: 420 nM | inhibition in vivo at 15 mg/kg/day [16]: 24.6% | Activity [17]: Toxic | Activity [18]: <= 15% | inhibition in vivo at 15 mg/kg/day [19]: 8.38% | Activity [20]: <= 15% | pKa at 5 µM [21]: 7.2 | solubility [22]: soluble | IC50 [23]: 810 nM | inhibition in vivo at 15 mg/kg/day [24]: 42% | Activity [25]: Toxic | inhibition in vivo at 30 mg/kg/day [26]: 61.2% | inhibition in vivo at 30 mg/kg/day [27]: 50% | inhibition in vivo at 30 mg/kg/day [28]: 74%

Cc1c2c3cc(NC(=O)[C@@H](N)Cc4cnc[nH]4)ccc3nc-2n(C)c2ccccc12.Cl
IC50 [15]: 3460 nM | solubility [22]: soluble

Cc1c2c3cc(NC(=O)[C@@H]4CCCN4C(=O)CN)ccc3nc-2n(C)c2ccccc12.Cl.Cl
IC50 [2]: 860 nM | IC50 [5]: 1130 nM | selectivity ratio [14]: 5 | IC50 [15]: 700 nM | solubility [22]: soluble | IC50 [23]: 440 nM

Cc1c2ccccc2nc2c1c1cc(NC(=O)[C@@H](N)CO)ccc1n2C
IC50 [15]: 5960 nM

Cc1c2ccccc2nc2c1c1cc(NC(=O)[C@@H]3CCCN3)ccc1n2C
IC50 [15]: 4390 nM

Cc1c2c3cc(NC(=O)CNC(=O)[C@@H](N)Cc4cnc[nH]4)ccc3nc-2n(C)c2ccccc12.Cl
IC50 [15]: 3640 nM | solubility [22]: soluble

Cc1c2ccccc2nc2c1c1cc(NC(=O)[C@@H](N)Cc3cnc[nH]3)ccc1n2C
IC50 [15]: 5960 nM

Cc1c2c3cc(NC(=O)CN)ccc3nc-2n(C)c2ccccc12.Cl.Cl
inhibition in vivo at 15 mg/kg/day [1]: 47.4% | IC50 [2]: 1310 nM | inhibition in vivo at 30 mg/kg/day [3]: 13.5% | logD [4]: 0.6 | IC50 [5]: 1450 nM | inhibition in vivo at 15 mg/kg/day [6]: 26.1% | Activity [7]: <= 15% | inhibition in vivo at 30 mg/kg/day [8]: 55.3% | Activity [9]: <= 15% | logP [10]: -1.9 | inhibition in vivo at 15 mg/kg/day [11]: 23.9% | inhibition in vivo at 30 mg/kg/day [12]: 19.7% | Activity [13]: <= 15% | selectivity ratio [14]: 5 | IC50 [15]: 670 nM | inhibition in vivo at 15 mg/kg/day [16]: 25.8% | Activity [17]: Toxic | Activity [18]: <= 15% | inhibition in vivo at 15 mg/kg/day [19]: 0% | Activity [20]: <= 15% | pKa at 5 µM [21]: 7.2 | solubility [22]: soluble | IC50 [23]: 880 nM | hemolysis at 0.5 h, 300 µM [29]: 42.5% | inhibition in vivo at 15 mg/kg/day [24]: 42.4% | Activity [25]: Toxic | inhibition in vivo at 30 mg/kg/day [26]: 50.1% | inhibition in vivo at 30 mg/kg/day [27]: 14.3% | inhibition in vivo at 30 mg/kg/day [28]: 54.7%

Cc1c2c3cc(NC(=O)[C@H]4CCCN4)ccc3nc-2n(C)c2ccccc12.Cl.Cl
IC50 [2]: 320 nM | IC50 [5]: 600 nM | selectivity ratio [14]: 5 | IC50 [15]: 730 nM | solubility [22]: soluble | IC50 [23]: 620 nM

Cc1c2c3cc(NC(=O)[C@@H]4CCCN4C(=O)[C@@H]4CCCN4)ccc3nc-2n(C)c2ccccc12.Cl.Cl
IC50 [2]: 540 nM | IC50 [5]: 960 nM | selectivity ratio [14]: 5 | IC50 [15]: 560 nM | solubility [22]: soluble | IC50 [23]: 360 nM

Cc1c2c3cc(NC(=O)[C@H](N)Cc4cnc[nH]4)ccc3nc-2n(C)c2ccccc12.Cl
IC50 [15]: 4850 nM | solubility [22]: soluble

COc1cccc2c1C(=O)c1c(O)c3c(c(O)c1C2=O)C[C@@](O)(C(=O)CO)C[C@@H]3O[C@H]1C[C@H](N)[C@H](O)[C@H](C)O1 [DOXORUBICIN HYDROCHLORIDE]
IC50 [5]: 440 nM | IC50 [15]: 840 nM | IC50 [23]: 110 nM
